Measured values from ChEMBL document CHEMBL1147781, “Design, synthesis and in vitro antimalarial activity of an acylhydrazone library” (Bioorg Med Chem Lett, 2006).

Tests used:
MRC5 [1] = assay: Relative antimalarial activity to cytotoxicity as selectivity index (CC50/IC50); assay type: functional
Plasmodium falciparum [2] = assay: Growth inhibition of chloroquine-resistant Plasmodium falciparum FcB1 at 1 uM; assay type: functional
MRC5 [3] = assay: Cytotoxicity against human diploid embryonic lung MRC5 cells by colorimetric MTT assay; assay type: functional
Summary of the method: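 Human MRC5 cells were used, with the value reported as CC50 in µM. Results are given as the mean ± SD of two to three independent experiments.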

Plasmodium falciparum [4] = assay: Antimalarial activity against chloroquine-resistant Plasmodium falciparum FcB1; assay type: functional, organism-based
Summary of the method: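 P. falciparum FcB1 (chloroquine-resistant) growth inhibition; IC50 reported as mean ± SD of two to three independent experiments.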

| Structure (SMILES) | Ratio CC50/IC50 (MRC5 [1]) | inhibition at 1 µM (Plasmodium falciparum [2]) [%] | CC50 (MRC5 [3]) [nM] | IC50 (Plasmodium falciparum [4]) [nM] |
| --- | --- | --- | --- | --- |
| CCN(CC)c1ccc(/C=N/NC(=O)c2ccccc2)c(O)c1 | 1 | 60 | 1100 | 1100 |
| COc1ccc(C(=O)N/N=C/c2cc(C(C)(C)C)ccc2O)cc1 | – | 53 | > 100000 | 2300 |
| Cc1ccc(O)c(/C=N/NC(=O)c2ccc(C(C)(C)C)cc2)c1 | 7.4 | 65 | 16300 | 2200 |
| O=C(N/N=C/c1ccccc1O)c1ccc(O)cc1 | – | 11 | – | – |
| O=C(N/N=C/c1ccccc1O)c1ccc(Cl)cc1 | – | 25 | – | – |
| CC(C)(C)c1ccc(O)c(/C=N/NC(=O)c2cccs2)c1 | 7.5 | 52 | 12000 | 1600 |
| O=C(N/N=C/c1ccccc1O)c1cccs1 | – | 13 | – | – |
| CC(C)(C)c1ccc(O)c(/C=N/NC(=O)c2ccc(Cl)cc2)c1 | 1 | 69 | 3600 | 2900 |
| CCN(CC)c1ccc(/C=N/NC(=O)c2ccc(C(C)(C)C)cc2)c(O)c1 | 1 | 73 | 1100 | 900 |
| O=C(Cc1ccccc1)N/N=C/c1ccccc1O | – | 27 | – | – |
| CC(C)(C)c1ccc(O)c(/C=N/NC(=O)c2ccccc2)c1 | 2 | 59 | 2600 | 1300 |
| Cc1ccc(O)c(/C=N/NC(=O)c2ccc(Cl)cc2)c1 | – | 52 | > 100000 | 1900 |
| O=C(N/N=C/c1ccccc1O)c1ccccc1 | – | 35 | – | – |
| CC(C)(C)c1ccc(O)c(/C=N/NC(=O)c2ccc([N+](=O)[O-])cc2)c1 | 1 | 81 | 1100 | 1600 |
| CC(C)(C)c1ccc(C(=O)N/N=C/c2cc(Br)ccc2O)cc1 | – | 52 | > 100000 | 1700 |
| CCN(CC)c1ccc(/C=N/NC(=O)c2ccc([N+](=O)[O-])cc2)c(O)c1 | 2.5 | 69 | 2500 | 1000 |
| CCN(CC)CCCC(C)Nc1ccnc2cc(Cl)ccc12 (centres undefined) [CHLOROQUINE] | – | – | 50000 | – |
| O=C(N/N=C/c1ccccc1O)c1cccnc1 [N'-(2-HYDROXYBENZYLIDENE)NICOTINOHYDRAZIDE] | – | 26 | – | – |
| O=C(N/N=C/c1ccccc1O)c1ccncc1 [SALINAZID] | – | 22 | – | – |
